The values that follow come from ChEMBL document CHEMBL3992541, “Combined treatment with zingerone and its novel derivative synergistically inhibits TGF-β1 induced epithelial-mesenchymal transition, migration and invasion of human hepatocellular carcinoma cells” (2017).

The source made the active and inactive calls. No cut-off for these calls is given here.

The test system of experiment [1] is SNU-182. The experiment in a line: Growth inhibition of human SNU182 cells at <12.5 uM after 48 hrs by CCK8 assay. The class given is functional, cell-based.
Experiment [2] has as its system SNU-182. The experiment in a line: Growth inhibition of human SNU182 cells assessed as cell survival at 12.5 uM after 48 hrs by CCK8 assay relative to control. The class given is functional. To be noted: SNU-182, 48 h, read-out: Survival. In short, it runs like this: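 SNU182 human hepatocellular carcinoma cells were exposed to compound at 6.25, 12.5, 25, 50 and 100 µM in serum-free DMEM for 48 h. Viability was read by CCK-8, where WST-8 is reduced by cellular dehydrogenases to a soluble formazan, and expressed as survival relative to vehicle control. Values are mean±SD of triplicates.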
For orientation: Tetrazolium dyes change colour on reduction, which living cells bring about.

Experiment [3] relates to SNU-182. The experiment in a line: Growth inhibition of human SNU182 cells after 48 hrs by CCK8 assay. The format is functional, cell-based.
Experiment [4] has as its system SNU-182. Description: Inhibition of TGFbeta1-induced epithelial-mesenchymal transition in human SNU182 cells assessed as reduction in downregulation of E-cadherin expression at 12.5 uM preincubated for 2 hrs followed by TGFbeta1 addition measured after 48 hrs by Western blot method. The class given is functional, cell-based. In outline:
(§1)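 SNU182 cells pretreated 2 h with single agents (12.5 or 40 µM) or the mixture (20 and 40 µM), then stimulated with TGF-β1 5 ng/ml for 48 h. E-cadherin and Snail protein detected by Western blot, with GAPDH as loading control.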
(In western blotting, separated proteins are transferred to a membrane and probed.)

Experiment [5] deals with SNU-182. Description: Inhibition of TGFbeta1-induced epithelial-mesenchymal transition in human SNU182 cells assessed as reduction in upregulation of Snail expression at 12.5 uM preincubated for 2 hrs followed by TGFbeta1 addition measured after 48 hrs by Western blot method. The format is functional, cell-based. In short, it runs like this: as §1
Experiment [6] has as its system SNU-182. The experiment in a line: Inhibition of TGFbeta1-induced epithelial-mesenchymal transition in human SNU182 cells assessed as reduction in MMP2 mRNA expression at 12.5 uM preincubated for 2 hrs followed by TGFbeta1 addition measured after 48 hrs by qRT-PCR method. The format is functional, cell-based. In short, it runs like this: (§2)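 SNU182 cells pretreated 2 h with single agents (12.5 or 40 µM) or the mixture (20 or 40 µM), then TGF-β 5 ng/ml for 48 h. MMP-2 and MMP-9 mRNA measured by RT-PCR with densitometry and by qRT-PCR, fold change by the 2^-ΔΔCt method. Mean±SD of triplicates.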

For experiment [7], the system named is SNU-182. The experiment in a line: Inhibition of TGFbeta1-induced epithelial-mesenchymal transition in human SNU182 cells assessed as reduction in MMP9 mRNA expression at 12.5 uM preincubated for 2 hrs followed by TGFbeta1 addition measured after 48 hrs by qRT-PCR method. The class given is functional, cell-based. In short, it runs like this:
as §2
A general note: In qPCR the cycle at which signal appears reflects the starting amount.

Turning to `CCCCC/C=C/C(=O)CCc1ccc(O)c(OC)c1` [SHOGAOL], the “growth inhibition (GI)” value in experiment [1] was “inactive”. In addition, the viability at 12.5 µM in experiment [2] was more than 90%. Further, the “growth inhibition (GI)” value in experiment [3] was “Dose-dependent effect”. For the same molecule, the inhibition result in experiment [4], in experiment [5], in experiment [6] and in experiment [7] was “inactive” each time.
